Laboratory results taken from ChEMBL document CHEMBL3616405 (J Med Chem, 2015).

Biological target: Albumin (Homo sapiens, UniProt P02768)
Assay: Binding affinity to human serum albumin at 100 uM by analytical ultracentrifugation analysis relative to liraglutide
Format: ADME
Settings: isolated protein; call rule not given here
Outline: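 Sedimentation-velocity analytical ultracentrifugation of 100 μM analogue with 10 μM purified monomeric HSA in PBS, pH 7.4, at 20 °C and 40 000 rpm, read at 250 nm. Free fraction Φ = c_free/(c_tot − c_HSA). Three experiments were averaged, with SD.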

Albumin, sequence (P02768 whole entry): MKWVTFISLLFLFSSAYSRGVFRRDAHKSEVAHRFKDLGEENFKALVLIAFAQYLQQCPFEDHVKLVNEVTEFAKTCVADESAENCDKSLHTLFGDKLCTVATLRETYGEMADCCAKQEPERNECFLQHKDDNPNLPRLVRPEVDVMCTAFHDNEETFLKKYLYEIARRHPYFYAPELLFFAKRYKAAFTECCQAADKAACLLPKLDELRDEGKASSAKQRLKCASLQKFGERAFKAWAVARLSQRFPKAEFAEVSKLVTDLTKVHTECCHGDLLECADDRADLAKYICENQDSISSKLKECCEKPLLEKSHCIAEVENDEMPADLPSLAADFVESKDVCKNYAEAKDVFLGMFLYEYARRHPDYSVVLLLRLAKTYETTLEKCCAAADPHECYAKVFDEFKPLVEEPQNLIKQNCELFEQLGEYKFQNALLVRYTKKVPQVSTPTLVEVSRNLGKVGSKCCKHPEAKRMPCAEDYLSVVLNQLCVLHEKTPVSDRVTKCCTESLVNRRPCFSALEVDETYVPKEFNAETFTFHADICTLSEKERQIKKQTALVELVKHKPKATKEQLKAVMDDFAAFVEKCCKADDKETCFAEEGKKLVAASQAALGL

CC[C@H](C)[C@H](NC(=O)[C@H](Cc1ccccc1)NC(=O)[C@H](CCC(=O)O)NC(=O)[C@H](CCCCNC(=O)COCCOCCNC(=O)COCCOCCNC(=O)CC[C@H](NC(=O)CCCCCCCCCCCCCCCCC(=O)O)C(=O)O)NC(=O)[C@H](C)NC(=O)[C@H](C)NC(=O)[C@H](CCC(N)=O)NC(=O)CNC(=O)[C@H](CCC(=O)O)NC(=O)[C@H](CC(C)C)NC(=O)[C@H](Cc1ccc(O)cc1)NC(=O)[C@H](CO)NC(=O)[C@H](CO)NC(=O)[C@@H](NC(=O)[C@H](CC(=O)O)NC(=O)[C@H](CO)NC(=O)[C@@H](NC(=O)[C@H](Cc1ccccc1)NC(=O)[C@@H](NC(=O)CNC(=O)[C@H](CCC(=O)O)NC(=O)[C@H](C)NC(=O)[C@@H](N)Cc1c[nH]cn1)[C@@H](C)O)[C@@H](C)O)C(C)C)C(=O)N[C@@H](C)C(=O)N[C@@H](Cc1c[nH]c2ccccc12)C(=O)N[C@@H](CC(C)C)C(=O)N[C@H](C(=O)N[C@@H](CCCNC(=N)N)C(=O)NCC(=O)N[C@@H](CCCNC(=N)N)C(=O)NCC(=O)O)C(C)C
Activity: Not Active
